Source: ChEMBL document CHEMBL1240482, “Synthesis and antiproliferative evaluation of certain indeno[1,2-c]quinoline derivatives. Part 2” (J Med Chem, 2010)
Activity calls are given as the source filed them. No cut-off for these calls is given here.

Legend:
Nucleic Acid = test: Binding affinity to pBR322; format: nucleic-acid assay; settings: Escherichia coli
[1] = Clearance in CD1 mouse at 2 mg/ kg, iv; format: ADME, organism-based; parameters: dose 2 mg/ kg, route intravenous; settings: in vivo
Outline: (§1)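 Fasted male CD-1 (Crl.) mice, 22-24 g; single tail-vein bolus of 2.0 mg/kg in PEG400/ethanol/water (30/5/65), 10 mL/kg. Cardiac-puncture blood into K-EDTA at 0-27 h, three mice per time point; plasma analysed by LC-MS/MS after acetonitrile precipitation. Parameters calculated from mean plasma concentrations.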

Mus musculus [2] = test: Toxicity to BALB/c mouse assessed as change in blood urea nitrogen at 20 mg/kg, iv; format: organism-based; parameters: dose 20 mg/kg, route intravenous; settings: in vivo
Outline: (§2)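 BALB/c mice, 3 per group, randomized by body weight (stratified). Dosed iv via tail vein at 10, 20 or 40 mg/kg in PEG 400/ethanol/water (20/20/60), once every 3 days for 2 weeks; solvent controls. Weighed throughout. After a 24 h fast, heart blood was drawn under ether; GOT, GPT, BUN and creatinine were measured on an analyzer. Liver and kidney taken for H&E.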

[3] = AUC (0 to infinity) in CD1 mouse at 20 mg/ kg, po; format: ADME, organism-based; parameters: time infinity, dose 20 mg/ kg, route oral; settings: plasma
Outline: (§3)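 Male CD-1 (Crl.) mice, 22-24 g, fasted 4 h before dosing; single oral gavage of 20 mg/kg as a suspension in 0.5% methylcellulose/water, 10 mL/kg. Cardiac-puncture plasma (K-EDTA) taken predose to 27 h, three mice per time point; LC-MS/MS quantification.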

SAS = test: Selectivity index, ratio of IC50 for human Detroit 551 cells to IC50 for human SAS cells; format: functional
[4] = Tmax in CD1 mouse at 20 mg/ kg, po; format: ADME, organism-based; parameters: dose 20 mg/ kg, route oral; settings: in vivo; outline: as §3
Detroit 551 [5] = test: Selectivity index, ratio of IC50 for human Detroit 551 cells to IC50 for human SKHep cells; format: functional
[6] = Half life in CD1 mouse at 20 mg/ kg, po; format: ADME, organism-based; parameters: dose 20 mg/ kg, route oral; settings: in vivo; outline: as §3
[7] = AUC (0 to infinity) in CD1 mouse at 2 mg/ kg, iv; format: ADME, organism-based; parameters: time infinity, dose 2 mg/ kg, route intravenous; settings: plasma; outline: as §1
[8] = Mean retention time in CD1 mouse at 20 mg/ kg, po; format: ADME, organism-based; parameters: dose 20 mg/ kg, route oral; settings: in vivo; outline: as §3
Mus musculus [9] = test: Toxicity to BALB/c mouse assessed as change in glutamic oxalacetic transaminase at 20 mg/kg, iv; format: organism-based; parameters: dose 20 mg/kg, route intravenous; settings: in vivo; outline: as §2
[10] = Cell cycle arrest in human BT-483 cells assessed as accumulation at sub-G1 phase at 3 uM after 24 hrs by flow cytometry; format: functional, cell-based
Outline: (§4)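 BT483 cells exposed to 0, 1, 3 or 10 μM for 24 h, then stained with propidium iodide and analysed for DNA content by flow cytometry. The subdiploid (sub-G1) peak, expressed as a percentage of the whole population, is scored as apoptotic.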

[11] = Cytotoxicity against human Detroit 551 cells after 48 hrs by MTT assay; format: cell-based
Outline: (§5)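 Cells grown in DMEM with 10% FBS at 37 °C and 5% CO2, seeded at 5 × 10^3 per well and allowed 24 h before drug. Serial dilutions from DMSO stocks applied for 48 h. MTT (2 mg/mL in PBS) added for 2 h, formazan dissolved in DMSO, absorbance read at 570 nm. GI50 interpolated by linear regression from at least three points in the 20-80% range; three independent experiments.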

[12] = Apparent volume of distribution in CD1 mouse at 2 mg/ kg, iv; format: ADME, organism-based; parameters: dose 2 mg/ kg, route intravenous; settings: in vivo, read-out: Vz; outline: as §1
[13] = Half life in CD1 mouse at 2 mg/ kg, iv; format: ADME, organism-based; parameters: dose 2 mg/ kg, route intravenous; settings: in vivo; outline: as §1
PC-3 = test: Cytotoxicity against human PC3 cells after 48 hrs by MTT assay; format: functional; settings: PC-3, 48 h; outline: as §5
[14] = Cytotoxicity against human BT-483 cells after 48 hrs by MTT assay; format: functional; settings: BT-483, 48 h; outline: as §5
Detroit 551 [15] = test: Selectivity index, ratio of IC50 for human Detroit 551 cells to IC50 for human BT-483 cells; format: functional
[16] = Mean retention time in CD1 mouse at 2 mg/ kg, iv; format: ADME, organism-based; parameters: dose 2 mg/ kg, route intravenous; settings: in vivo; outline: as §1
Homo sapiens = species: Homo sapiens; test: Inhibition of human topoisomerase 2 assessed as decrease in pBR322 mobility on agarose gel at 10 uM by electrophoresis
Outline: (§6)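 Enzyme preincubated with compound before DNA addition; reaction run 30 min at 37 °C and stopped with SDS. Products resolved on 1% agarose, stained with ethidium bromide, quantified by densitometry.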

[17] = Cytotoxicity against human SKHep cells after 48 hrs by MTT assay; format: functional; outline: as §5
[18] = Volume of distribution at steady state in CD1 mouse at 2 mg/ kg, iv; format: ADME, organism-based; parameters: dose 2 mg/ kg, route intravenous; settings: in vivo, read-out: Vdss; outline: as §1
Mus musculus [19] = test: Toxicity to BALB/c mouse assessed as survival rate at 20 mg/kg, iv; format: organism-based; parameters: dose 20 mg/kg, route intravenous; settings: in vivo
Outline: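 Balb/C athymic nude mice (6-8 weeks, ~20 g) bearing subcutaneous BT483 breast xenografts (0.5 × 10^6 cells). Treatment began at ~500 mm3 tumour volume: cosolvent formulation diluted in 5% dextrose, iv at 10 or 20 mg/kg once daily for 14 days; controls received vehicle. 3 animals per group. Survival was assessed by Kaplan-Meier analysis at study end, p < 0.05.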

[20] = Cell cycle arrest in human BT-483 cells assessed as accumulation at sub-G1 phase at 10 uM after 24 hrs by flow cytometry; format: functional, cell-based; outline: as §4
[21] = Inhibition of human topoisomerase 2 assessed as decrease in pBR322 mobility on agarose gel by electrophoresis; outline: as §6
A549 = test: Cytotoxicity against human A549 cells after 48 hrs by MTT assay; format: functional; settings: A549, 48 h; outline: as §5
[22] = Cell cycle arrest in human BT-483 cells assessed as accumulation at sub-G1 phase at 1 uM after 24 hrs by flow cytometry; format: functional, cell-based; outline: as §4
BT-483 = test: Antitumor activity against human BT-483 cells xenografted in BALB/c athymic mouse assessed as reduction in tumor size at 10 to 20 mg/kg, iv; format: functional, organism-based
Outline: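 Balb/C athymic nude mice, 6-8 weeks, about 20 g, given subcutaneous BT483 breast cancer cells. Once tumours averaged about 500 mm3, dosed iv at 10 or 20 mg/kg once daily for 14 days, in a cosolvent formulation diluted in 5% dextrose; vehicle controls; three animals per group. Caliper volume taken as width × length × height.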

Mus musculus [23] = test: Toxicity to BALB/c mouse assessed as change in body weight at 20 mg/kg, iv; format: organism-based; parameters: dose 20 mg/kg, route intravenous; settings: in vivo; outline: as §2
HeLa = test: Selectivity index, ratio of IC50 for human Detroit 551 cells to IC50 for human HeLa cells; format: functional

With `COc1ccc2c(c1)/C(=N\OCCN1CCCC1)c1c-2c(O)nc2ccccc12` the Activity (Nucleic Acid) was “Active”, the clearance [1] was 193 mL/min/kg and the Activity (Mus musculus [2]) was “Non-toxic”. The AUC(0-inf) [3] was 187 ng·h/mL, the RatioGI50 (SAS) was 14.81 and the Tmax [4] was 1 h. It also gave a RatioGI50 (Detroit 551 [5]) of 10.03, a half-life [6] of 2.2 h and an AUC(0-inf) [7] of 172 ng·h/mL. For the same compound, the MRT [8] was 3.4 h, the Activity (Mus musculus [9]) was “Non-toxic” and the Activity [10] was 58%. The GI50 at 48 h [11] was 12400 nM, the Vd [12] was 25.5 L/kg and the half-life [13] was 1.5 h. The GI50 (PC-3) was 1830 nM, the GI50 [14] was 790 nM and the RatioGI50 (Detroit 551 [15]) was 15.75. The MRT [16] was 1.1 h, the inhibition (Homo sapiens) was 60% and the GI50 [17] was 1240 nM. The Vd [18] was 12.3 L/kg, the Activity (Mus musculus [19]) was “Non-toxic” and the Activity [20] was 88%. The IC50 [21] was 8260 nM, the GI50 (A549) was 890 nM and the Activity [22] was 43%. The Activity (BT-483) was “Active”, the Activity (Mus musculus [23]) was “Non-toxic” and the RatioGI50 (HeLa) was 54.09.
